According to ChEMBL document CHEMBL1156704, “Angiotensin II--AT1 receptor antagonists: design, synthesis and evaluation of substituted carboxamido benzimidazole derivatives” (Eur J Med Chem, 2008):

What was measured:
Rattus norvegicus [1] = experiment: Antihypertensive activity against desoxycortisone-induced hypertension in rat assessed as decrease in mean arterial blood pressure at 3 mg/kg, ip; type: functional, Artery; details: route intraperitoneal
In short: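 Hypertension induced in rats with desoxycortisone acetate 40 mg kg-1 s.c. Mean arterial blood pressure recorded through a carotid artery cannula connected to a pressure transducer. Test agents were given intraperitoneally. The dose-finding series used 0.1–30.0 mg kg-1, and the remaining agents were tested at 1.0, 3.0 and 10.0 mg kg-1.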

[2] = biological target: T1, Type-1 angiotensin II receptor A (Rattus norvegicus, UniProt P25095); experiment: (§1) Antagonist activity at AT1 receptor in rat aorta; type: functional, tissue-based; details: read-out: pA2 (converted)
T1 sequence (P25095 whole entry): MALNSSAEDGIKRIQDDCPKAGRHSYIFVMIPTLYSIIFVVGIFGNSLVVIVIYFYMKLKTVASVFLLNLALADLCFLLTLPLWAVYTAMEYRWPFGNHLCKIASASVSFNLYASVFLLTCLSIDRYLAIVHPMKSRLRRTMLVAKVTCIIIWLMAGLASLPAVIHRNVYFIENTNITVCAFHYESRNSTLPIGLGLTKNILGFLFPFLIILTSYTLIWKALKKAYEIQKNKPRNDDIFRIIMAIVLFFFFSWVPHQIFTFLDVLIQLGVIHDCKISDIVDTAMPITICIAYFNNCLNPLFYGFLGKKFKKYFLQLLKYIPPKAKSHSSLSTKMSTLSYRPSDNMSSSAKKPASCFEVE

[3] = biological target: T2, Type-1 angiotensin II receptor A (Rattus norvegicus) (UniProt P25095); experiment: as §1; type: functional, tissue-based
T2 sequence (whole entry): T1 sequence (P25095 whole entry)

Rattus norvegicus [4] = experiment: Antihypertensive activity against desoxycortisone-induced hypertension in rat assessed as decrease in mean arterial blood pressure at 5 mg/kg, ip; type: functional, Artery; details: route intraperitoneal

| Kb [2] [nM] | pA10 [3] | Structure (SMILES) | Activity (Rattus norvegicus [1]) [mmHg] | Activity (Rattus norvegicus [4]) [mmHg] |
| --- | --- | --- | --- | --- |
| 20 | 4.7 | CCCCc1nc2cc(NC(=O)CC)ccc2n1Cc1ccc(-c2ccccc2C(=O)O)cc1 | 36.2 | – |
| 398 | 3.7 | CCCCC(=O)Nc1ccc2c(c1)nc(CCCC)n2Cc1ccc(-c2ccccc2C(=O)O)cc1 | 21.7 | – |
| 251 | 6 | CCCCc1nc2cc(NC(=O)c3ccccc3)ccc2n1Cc1ccc(-c2ccccc2C(=O)O)cc1 | 19.8 | – |
| 631 | 5.4 | CCCCc1nc2cc(NC(=O)c3ccc(Cl)cc3)ccc2n1Cc1ccc(-c2ccccc2C(=O)O)cc1 | 12 | – |
| – | 6.5 | CCCCc1nc(Cl)c(CO)n1Cc1ccc(-c2ccccc2-c2nnn[nH]2)cc1 [LOSARTAN] | – | 29.7 |
| 316 | 5.8 | CCCCc1nc2cc(NC(=O)c3ccccc3Cl)ccc2n1Cc1ccc(-c2ccccc2C(=O)O)cc1 | 20.3 | – |
| 10 | 7.1 | CCOc1nc2cccc(C(=O)O)c2n1Cc1ccc(-c2ccccc2-c2nnn[nH]2)cc1 | – | 31.8 |
| 10 | 5.9 | CCCCc1nc2cc(NC(C)=O)ccc2n1Cc1ccc(-c2ccccc2C(=O)O)cc1 | 33.5 | – |
| 79.4 | 4.4 | CCCCc1nc2cc(NC(=O)CCC)ccc2n1Cc1ccc(-c2ccccc2C(=O)O)cc1 | 26.4 | – |
| 15.8 | 7 | CCCCc1nc2cc(N)ccc2n1Cc1ccc(-c2ccccc2C(=O)O)cc1 | 33.3 | – |
